Reference: ChEMBL document CHEMBL4513216, “Probing the Open Global Health Chemical Diversity Library for Multistage-Active Starting Points for Next-Generation Antimalarials” (ACS Infect Dis, 2020)

Experiment: Toxicity liver stage against HepG2, at 10uM
Type: cell-based
Set-up: test concentration 10 uM, cell line HepG2-A16-CD81EGFP
Settings: human, HepG2-A16-CD81EGFP cells; read-out: INHIBITION
Summary of the method: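 Uninfected HepG2-A16-CD81EGFP cells, 3 × 10^3 per well, 1536-well, plated on prespotted compound at 10 μM final, parasite-free screening media added to match infected plates; puromycin 10 μM positive, DMSO 0.5% negative; run in parallel with 48 h PbLuc assay at 37 °C, 5% CO2; viability by CellTiter-Glo luminescence, normalized to controls.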

| SMILES | cytotoxicity at 10 µM [%] |
| --- | --- |
| Cc1c(C(=O)O)sc2nc(Cc3ccccc3)nc(N)c12 | -0.924 |
| CN1CCC(N2CCN3C(=O)NC[C@H]3C2)CC1 | 2.26 |
| Cc1ccccc1C(=O)Nc1ccc([C@H]2OCC(=O)N(C)[C@@H]2CO)cc1 | 0.461 |
| CN(C)C(=O)c1cccnc1SCc1ccccc1Cl | 3.25 |
| CCOC(=O)c1nc(COc2ccc(CC(N)=O)cc2)no1 | -6.24 |
| COc1ccc2nnc(CCC(=O)Nc3nc4c(s3)CCCC4)n2n1 | -6.98 |
| Cc1nnsc1C(=O)NCc1nn(C)c2c1COCC2 | -0.543 |
| CCOCC(=O)NCC(CC)(OC)c1ccccc1 (stereo not drawn) | -0.478 |
| O=C1CCC2(CCCN(C(=O)c3cccnc3)CC2)N1 (stereo not drawn) | 6.56 |
| CCn1cc2c(n1)C(COCC1CC1)CN(C(=O)c1ccsc1)C2 (stereo not drawn) | 18.6 |
| O=C(N1CCCC1)C12CC(CN1Cc1nccs1)C2 | -11.5 |
| CN1Cc2ccccc2CC2(CCN(c3ncc(F)cn3)CC2)C1=O | 6.59 |
| O=C1CCC2(CCCN(c3ncc(F)cn3)CC2)N1Cc1ccccc1 (stereo not drawn) | 2.87 |
| O=C(O)c1nnn(Cc2cccc(C(F)(F)F)c2)c1-c1ccccn1 | 2.27 |
| Oc1cc(C2CCCCN2CC2CC2)nc(-c2ccncc2)n1 (stereo not drawn) | 9.77 |
| Cc1cc(N2CCC(Cc3ccncc3)C2)ncn1 (stereo not drawn) | 0.328 |
| Cc1cc(N2CCC(Cc3cccnc3)C2)ncn1 (stereo not drawn) | -2.15 |
| CC1(c2cc[nH]n2)CCN(C(=O)c2ccc(Cl)cc2)CC1 | 0.812 |
| COCCN1CCC(c2ncc(C(=O)N3CCOCC3)c(C)n2)CC1 | 1.36 |
| c1cc(N2CCCCC2)ccc1-c1noc(CN2CCOCC2)n1 | -1.59 |
| O=C(CC1CCCC1)N1CCC(c2cc3ncccc3c(O)n2)CC1 | -24.7 |

| SMILES | cytotoxicity at 10 µM [%] |
| --- | --- |
| COc1ccccc1Oc1cncc(C2CCCN(C)C2)n1 (stereo not drawn) | -3.8 |
| CC(=O)N1CCCC(c2ccnc(N(C)C)n2)C1 (stereo not drawn) | -16.2 |
| Cc1cnc(N)c(C(=O)C2CCN(C(=O)c3cnc(C)nc3C)CC2)c1 | -18 |
| CC(=O)N1CCC(c2ccnc(Nc3cncnc3)n2)CC1 | -33.2 |
| c1cnc2[nH]c(C3CCCC3)c(CN3CCCCC3)c2c1 | -26.9 |
| CN(CC(=O)Nc1cnn(-c2ccccc2S(C)(=O)=O)c1)C1CC1 | 0.315 |
| CC(C)OCCS(=O)(=O)NC1CCN(C2CCCC2)C1 (stereo not drawn) | 1.68 |
| CN1CCOC(CNCC(=O)NCCc2ccc(F)cc2)C1 (stereo not drawn) | 1.38 |
| CCc1nc(CC)n(CC(=O)N(CC)CC)n1 | 3.1 |
| CN(C)c1cc2c(nn1)CCN(C(=O)c1cc3c(s1)CCCC3)C2 | -6.3 |
| Cc1nc(-c2cnn(C)c2)sc1C(=O)NCc1cccc(CN(C)C)c1 | 2.46 |
| CCOCCCC(=O)N1CCN(C(=O)Cc2cccc(OC)c2)CC1 | -1.86 |
| N#CCCNC(=O)CSc1cc(F)ccc1F | -3.74 |
| Cc1nc(NC(=O)C(C)N2CCN(c3cnccn3)CC2)sc1C (stereo not drawn) | 4.75 |
| CCNC(=O)CCN1CCCC1c1cccc2c1OCCO2 (stereo not drawn) | -4 |
| CCOc1cc(CN(C)CC(C)(C)O)ccc1OC(F)F | 2.31 |
| CC(=O)N1CCN(C(=O)c2cnc(OC(C)C)c(Cl)c2)CC1 | -4.36 |
| COc1ccc(S(=O)(=O)NC(=O)c2c(C)noc2C(C)C)cc1OC | -2.23 |
| CCCC(=O)NCC(=O)NC1CC(C)(C)Cc2oc(C)cc21 (stereo not drawn) | -4.32 |
| Cc1nccn1CCCNC(=O)C1CCCCN1Cc1ccncc1 (stereo not drawn) | -8.18 |
| CCSc1ccc(NC(=O)NC(C)c2c(C)noc2C)cn1 (stereo not drawn) | -3.69 |

| SMILES | cytotoxicity at 10 µM [%] |
| --- | --- |
| COc1ccc(CC(=O)N2CCC(c3n[nH]c(C4CC4)n3)CC2)cc1 | -14.6 |
| CCOc1ccc(NC(=O)N(CCC#N)Cc2ccccn2)cc1F | -6 |
| CC(C)c1nc(C2CCCN2c2ccnc(C3CCCC3)n2)no1 (stereo not drawn) | 28.5 |
| Cc1c(C(=O)NCCC(=O)N2CCOCC2)oc2c(C)cccc12 | -1.96 |
| Cc1ccc(OCC(=O)N(C)Cc2ccc(F)cc2)cn1 | 7.88 |
| CN(C)CC(=O)N1Cc2nc(C(=O)N3CCCN(C)CC3)oc2C1 | -105 |
| Cn1c2c(c(=O)n1C)CN(C(=O)c1cnccn1)CCC2 | -113 |
| CCNC(=O)C1CCN(c2nccc(C3CCCC3)n2)C1 (stereo not drawn) | -5.6 |
| Cc1ccc(-c2nnc(CN3CCOCC(CO)C3)o2)n1C (stereo not drawn) | -3.28 |
| Cc1ccccc1C(C(=O)O)N(C)CC1CCOCC1 (stereo not drawn) | 3.88 |
| Cc1ccc(N2CC[C@]3(O)CCN(CCN4CCCC4=O)C[C@@H]3C2)nn1 | -10.1 |
| COc1ncccc1NC(=O)N(CC(C)C)C1CC1 | -0.874 |
| Cc1ccc(C)c(CS(=O)(=O)CC(=O)NCCCOC(C)C)c1 | -2.51 |
| CC(C(=O)NCCN1CCOCC1)n1cncn1 (stereo not drawn) | -2.85 |
| O=C(CCS(=O)(=O)C1CCCC1)NCc1ccccc1Cn1cncn1 | -4.9 |
| Cc1nccn1-c1cc(CNC(=O)NCC2CCCO2)ccn1 (stereo not drawn) | -7.9 |
| CC(C)CN1CC(C(=O)NCCOc2ccc3c(c2)OCO3)CC1=O (stereo not drawn) | -1.39 |
| Cc1cc(C)n(C2CCCN(C(=O)c3ccc(N(C)C)nc3)C2)n1 (stereo not drawn) | -4.26 |
| Cc1cc(C)n(CC2CCCN2C(=O)c2cncnc2C)n1 (stereo not drawn) | -2.98 |
| Cc1noc(C(C)N2CCN(Cc3nc(C)c(C)o3)CC2)n1 (stereo not drawn) | 0.397 |
| COCCN(Cc1nc2c(cnn2C)c(=O)[nH]1)C(C)c1ccccc1 (stereo not drawn) | -1.47 |

| SMILES | cytotoxicity at 10 µM [%] |
| --- | --- |
| CC1CCN(Cc2ccc(CNC(=O)c3ccn(C)c(=O)c3)cc2)CC1 | -2.94 |
| Cn1ccc(C(=O)NCc2ccc(CN3CCCC3)cc2)cc1=O | -13.5 |
| CCc1nc2n(n1)CC(NCc1cnn(Cc3ccccc3)c1)CC2 (stereo not drawn) | -10.4 |
| Cc1ccc(-n2cc(C(=O)N3CCCC(n4cccn4)C3)nn2)cc1 (stereo not drawn) | -20.3 |
| O=C(NCCCn1ccnc1)NCC(c1ccco1)N1CCCC1 (stereo not drawn) | -8.86 |
| CCn1cnnc1CNC(=O)N1CCN(Cc2ccco2)CC1 | -17.4 |
| CCc1nc(CN2CCCC(NCc3nc(C)c(C)o3)C2)no1 (stereo not drawn) | -12.1 |
| O=C(CCc1nccs1)N1CCN(c2nccs2)CC1 | -21.8 |
| CC(C)c1nc(CN2CCOCC2)cs1 | -7.49 |
| CCc1nc(CN2CCCN(C(=O)C3CCOCC3)CC2)cs1 | -8.11 |
| O=C(O)c1csc(S(=O)(=O)Nc2cccc(OCC(F)(F)F)c2)c1 | -13.1 |
| CC(C)N1CCc2nnc(COc3cncnc3)n2CC1 | 2.7 |
| c1nc(CN2CCC3(CC2)COCCN3CC2CC2)c[nH]1 | -1.26 |
| CN(C)CCOCc1cncc2c1CCN(C1CCOC1)C2 (stereo not drawn) | 9.68 |
| Cc1ccc(N2CCO[C@H]3[C@H](OCC(=O)N4CCCC4)CC[C@@H]32)cc1 | -1.03 |
| c1coc(CN2CCO[C@H]3[C@H](OCC4CC4)CC[C@@H]32)c1 | 5.22 |
| Cc1ccc(CN2CCC[C@@H]3CN(C(=O)c4ccco4)C[C@@H]32)o1 | 8.83 |
| CN(Cc1ccco1)[C@@H]1CN(C(=O)c2cnccn2)C[C@@H]2CCCO[C@@H]21 | 3.25 |
| c1cncc(OC[C@@H]2CCC[C@@]23CNCCO3)c1 | 10.5 |
| O=C(CN1C[C@H]2CC(OCc3ccccc3)C[C@H]2C1)N1CCOCC1 (stereo partly drawn) | -9.92 |
